Source: article PMC7744370 (European journal of medicinal chemistry, 2020)

What was measured:
[1] = test system: GPCRs expressed in the brain; assay: Primary binding assay at selected CNS receptors; conditions: 10 μM
In short: (§1)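 […] primary binding screen across a panel of brain-expressed CNS receptors, including GPCRs, with test compound at 10 μM. The read-out is % inhibition of binding at each receptor, reported as mean ± SEM of four independent experiments. Receptors are grouped by >50% and >90% inhibition.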

dopamine transporter = dopamine transporter (Homo sapiens, UniProt Q01959); assay: NIMH PDSP binding assay at dopamine transporter
Chain of dopamine transporter (Q01959 whole entry): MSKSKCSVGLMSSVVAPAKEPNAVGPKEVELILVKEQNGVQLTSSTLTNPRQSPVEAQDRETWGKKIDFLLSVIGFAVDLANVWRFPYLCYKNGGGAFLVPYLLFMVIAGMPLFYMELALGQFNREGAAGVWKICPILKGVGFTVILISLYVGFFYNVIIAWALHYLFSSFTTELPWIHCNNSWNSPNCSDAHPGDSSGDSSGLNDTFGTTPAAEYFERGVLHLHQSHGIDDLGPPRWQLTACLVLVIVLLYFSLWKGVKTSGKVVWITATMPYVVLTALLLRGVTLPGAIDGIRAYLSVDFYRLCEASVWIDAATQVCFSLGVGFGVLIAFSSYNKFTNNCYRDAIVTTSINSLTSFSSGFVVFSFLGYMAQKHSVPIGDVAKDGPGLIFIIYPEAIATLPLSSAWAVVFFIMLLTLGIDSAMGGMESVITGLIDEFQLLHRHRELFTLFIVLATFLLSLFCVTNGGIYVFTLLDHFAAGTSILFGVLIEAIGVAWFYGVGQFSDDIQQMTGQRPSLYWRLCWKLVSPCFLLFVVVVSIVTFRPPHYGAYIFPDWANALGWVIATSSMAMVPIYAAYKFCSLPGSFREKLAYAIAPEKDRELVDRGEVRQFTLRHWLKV

[2] = Liver microsomal stability; type: in vitro ADME; conditions: rat liver microsomes, up to 60 minutes, compared with PFL
In short: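 Pooled male Sprague-Dawley rat liver microsomes were diluted to a 6.2% mixture in warm potassium-phosphate buffer. Test compound, diluted to 5 μM from a DMSO stock, was mixed with NADPH regenerating solution and prewarmed to 37 °C. Microsomes were then added and incubated 1 h at 37 °C with shaking. Aliquots at 0, 5, 15, 30 and 60 min were quenched in ice-cold acetonitrile, centrifuged at 4 °C and analysed by LC-MS/MS. Percent remaining was calculated from peak-area ratios versus T=0. Results are mean ± SEM, three experiments in triplicate.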

[3] = test system: dopamine receptors (subtypes D1-D5); assay: Primary binding assay at dopamine receptors; conditions: 10 μM
In short: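 Primary binding screen across a CNS GPCR panel, run through the NIMH screening programme at UNC Chapel Hill. Test compound at 10 μM; read-out is % inhibition as mean ± SEM of four independent experiments. Ki was not evaluated for receptors with under 50% activity.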

serotonin receptors = assay: Primary binding assay at serotonin receptors; conditions: 10 μM
In short: as §1

[4] = In vivo BBB permeability, plasma and brain distribution by LC-MS/MS; parameters: species or system C57 mice
In short: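 Male and female C57 mice, 8 weeks old and about 20 g, received a single i.p. 10 mg/kg dose of test compound in 2.5% ethanol, 2.5% DMSO, 5% Tween 80, 25% PEG 400 and 65% PBS. Blood was drawn under anaesthesia at 0, 0.5, 1, 6, 24 and 48 h. Brains were taken after cardiac perfusion and homogenised in PBS (1:3 w/v). Samples were acetonitrile-precipitated with internal standard and quantified by positive-ESI MRM LC-MS/MS against blank-matrix calibration curves. Results are mean ± SEM of 2–4 experiments.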

MDA-MB-231 cells [5] = assay: Induction of apoptosis in MDA-MB-231 cells; type: cell-based, human; conditions: 1 μM, 48 hours
MDA-MB-231 cells [6] = assay: Cell cycle analysis in MDA-MB-231 cells; type: cell-based, human
FGFR1 = assay: pFGFR1 immunoblot in MDA-MB-231 cells with and without bFGF; type: cell-based, human; conditions: 3 μM and 6 μM, in the presence of bFGF, 48 hours
In short: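 Phospho-FGFR1 (1:1000) western blot used MDA-MB-231 lysates after 48 h exposure to test compound, with or without the natural ligand bFGF. Lysis was on ice in RIPA buffer with protease/phosphatase inhibitors, followed by SDS-PAGE of equal protein and transfer to PVDF. β-tubulin (1:2000) served as loading control. Detection used HRP anti-rabbit secondary and chemiluminescence, then band densitometry; n = 3.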

caspase-3 = assay: Caspase-3 cleavage; type: cell-based, human; conditions: MDA-MB-231
In short: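 MDA-MB-231 cells, grown in DMEM with 10% heat-inactivated FBS at 37 °C and 5% CO2, were exposed to test compound for 48 h and lysed on ice in RIPA buffer with protease/phosphatase inhibitors. Equal protein was run on SDS-PAGE and blotted to PVDF. Blots were probed for cleaved caspase-3 and total caspase-3 (1:1000), with β-tubulin (1:2000) as loading control. Detection used goat anti-rabbit HRP secondary and chemiluminescence; bands were quantified by densitometry.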

[7] = test system: MDA-MB-231 triple-negative breast cancer cells; assay: MTT cytotoxicity assay on MDA-MB-231 cells; type: cell-based, human
In short: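 MDA-MB-231 cells were kept in DMEM with 10% heat-inactivated FBS and antibiotic-antimycotic at 37 °C, 5% CO2, and tested for mycoplasma. Cells were seeded at 8000/well, grown 24 h, then screened at 20 μM. Dose series of 0–25 μM were given in 2% FBS DMEM with 0.1% final DMSO for 48 h. MTT (0.5 mg/mL) was added for 2 h at 37 °C, formazan dissolved in DMSO and read at 570 nm. IC50 was fitted from three independent experiments.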

OC1(c2ccc(Cl)c(C(F)(F)F)c2)CCN(CCCC(c2ccc(F)cc2)c2ccc(F)cc2)CC1 [PFL, penfluridol]
number of receptors (GPCRs) inhibited at the level above 50% [1]: 28

O=C(Nc1ccc(Cl)c(C(F)(F)F)c1)N1CCC(CC(c2ccc(F)cc2)c2ccc(F)cc2)CC1 [19b, 4-(2,2-bis(4-fluorophenyl)ethyl)-N-(4-chloro-3-(trifluoromethyl)phenyl) piperidine-1 carboxamide]
DAT inhibitory activity (in words) (dopamine transporter): abolished DAT activity

CN(CCCCC(c1ccc(F)cc1)c1ccc(F)cc1)C(=O)N(C)c1ccc(Cl)c(C(F)(F)F)c1 [compound 15, 1-(5,5-bis(4-fluorophenyl)pentyl)-3-(4-chloro-3-(trifluoromethyl)phenyl)-1,3-dimethylurea]
DAT inhibitory activity (in words) (dopamine transporter): inactive as a DAT inhibitor

O=C(NCCCCC(c1ccc(F)cc1)c1ccc(F)cc1)Nc1ccc(Cl)c(C(F)(F)F)c1 [4l, 1-(5,5-bis(4-fluorophenyl)pentyl)-3-(4-chloro-3-(trifluoromethyl)phenyl)urea]
metabolic stability in liver microsomes [2]: preferred metabolic stability over PFL

O=C(NCCCCC(c1ccc(F)cc1)c1ccc(F)cc1)Nc1ccc(Cl)cc1 [4a, 1-(5,5-bis(4-fluorophenyl)pentyl)-3-(4-chlorophenyl)urea]
interaction with dopamine receptors (subtypes D1-D5) [3]: no significant interaction
activity at serotonin receptors (serotonin receptors): no activity at serotonin receptors, except for 5HT-2C
Tmax ([4]; both, C57, mouse, in vivo, ip, 10 mg/kg): 1 h
ability to cross the BBB in vivo ([4]; mice, 10 mg/kg i.p.): retained activity to cross the BBB
peak concentration ([4]; mice, 10 mg/kg single i.p., plasma and brain (Fig. 3)): approximately 1000 nM

CC(=O)Nc1cc(NC(=O)NCCCCC(c2ccc(F)cc2)c2ccc(F)cc2)ccc1Cl [4o, N-(5-(3-(5,5-bis(4-fluorophenyl)pentyl)ureido)-2-chlorophenyl)acetamide]
decrease in affinity to DAT compared to 4l (dopamine transporter): 100 fold

O=C(NCCCCC(c1ccc(F)cc1)c1ccc(F)cc1)Nc1ccc([N+](=O)[O-])c(C(F)(F)F)c1 [4q, 1-(5,5-bis(4-fluorophenyl)pentyl)-3-(4-nitro-3-(trifluoromethyl)phenyl)urea]
induction of apoptosis (MDA-MB-231 cells [5]): significant induction of apoptosis
effect on cell cycle (MDA-MB-231 cells [6]): did not affect the cell cycle
metabolic stability in liver microsomes [2]: preferred metabolic stability over PFL
phosphorylation of FGFR1 (FGFR1): completely abrogated phosphorylation of FGFR1
caspase-3 cleavage and activation (caspase-3): capable of caspase-3 cleavage and activation

O=C(NCCCCC(c1ccc([N+](=O)[O-])cc1)c1ccc([N+](=O)[O-])cc1)Nc1ccc(Cl)c(C(F)(F)F)c1 [8g, 1-(5,5-bis(4-nitrophenyl)pentyl)-3-(4-chloro-3-(trifluoromethyl)phenyl)urea]
optimization of cytotoxicity relative to hit molecule 4a [7]: 6 fold
